Eleven molecules from ChEMBL document CHEMBL4041470, “Isolation, Structure Elucidation, and Absolute Configuration of Highly Oxygenated Germacranolides from Carpesium cernuum” (J Nat Prod, 2016) can be followed below.

Common to all, as to type: functional, cell-based
One assay relates to HCT-116. The assay can be described thus: Cytotoxicity against human HCT116 cells assessed as reduction in cell viability after 72 hrs by MTT assay. The following applies: HCT-116, 72 h. A digest of the protocol:
(§1)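 Human cancer cells grown in 96-well plates and exposed for 72 h at 37 °C under 5% CO2. Survival rates read by MTT assay, with doxorubicin as positive control. IC50 reported as the mean of triplicate determinations.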
Background: Tetrazolium dyes change colour on reduction, which living cells bring about.

Another assay deals with A549. The experiment in a line: Cytotoxicity against human A549 cells assessed as reduction in cell viability after 72 hrs by MTT assay. Particulars: A549, 72 h. In outline: as §1
In another assay the test system is MDA-MB-231. The experiment in a line: Cytotoxicity against human MDA-MB-231 cells assessed as reduction in cell viability after 72 hrs by MTT assay. Particulars: MDA-MB-231, 72 h. A digest of the protocol: as §1
Another assay deals with BEL-7404 tumor cell line. The assay can be described thus: Cytotoxicity against human Bel7404 cells assessed as reduction in cell viability after 72 hrs by MTT assay. Particulars: BEL-7404, 72 h. In outline: as §1

Each structure is given as a SMILES string. A value given as a limit tells only on which side of the number the result lay.

The term IC50 denotes the concentration needed to halve the response being measured. Regarding `C/C=C(/C)C(=O)O[C@H]1[C@@H](O)[C@@H]2[C@H](OC(=O)[C@H]2COC)[C@@H](OC(=O)C(C)C)[C@@](C)(O)C(=O)CC[C@H]1C`, the IC50 is 49.6 µM in the assay on HCT-116, more than 100 µM with A549, more than 100 µM in the assay on MDA-MB-231 and 71.7 µM with BEL-7404 tumor cell line.
With `C/C=C(/C)C(=O)O[C@@H]1[C@H]2OC(=O)[C@@H](COC)[C@@H]2[C@H](O)[C@H](OC(=O)CC(C)C)[C@H](C)CCC(=O)[C@]1(C)O`, the IC50 in the assay with HCT-116 was 71.5 µM; with A549 it was more than 100 µM; in the assay on MDA-MB-231, more than 100 µM; in the assay with BEL-7404 tumor cell line, 79 µM.
Take `C=C1C(=O)O[C@H]2[C@H]1[C@H](O)[C@H](OC(=O)/C(C)=C\C)[C@H](C)CCC(=O)[C@](C)(O)[C@@H]2OC(=O)C(C)C`: the IC50 in the assay on HCT-116 was 0.87 µM; in the assay with A549, 12.1 µM; in the assay with MDA-MB-231 it was 2.02 µM; in the assay on BEL-7404 tumor cell line, 1.8 µM.
As to `C=C1C(=O)O[C@H]2[C@H]1[C@@H](O)[C@]1(O)O[C@@H](C[C@H]1C)C[C@](C)(O)[C@@H]2OC(=O)C(C)C`, the concentration for half-maximal inhibition (IC50) is more than 100 µM with HCT-116, more than 100 µM in the assay on A549, more than 100 µM in the assay on MDA-MB-231 and 81.9 µM in the assay on BEL-7404 tumor cell line.
In the case of `C=C1C(=O)O[C@H]2[C@H]1[C@H](O)[C@]1(O)O[C@@H](C[C@H]1C)C[C@](C)(O)[C@@H]2OC(=O)/C(C)=C\C`, the half-inhibitory concentration (IC50) with HCT-116 was 37.5 µM; with A549, more than 100 µM; with MDA-MB-231, more than 100 µM; with BEL-7404 tumor cell line, 69.6 µM.
In the case of `C=C1C(=O)O[C@H]2[C@H]1[C@H](OC(=O)C(C)C)C(=O)[C@H](C)CCC[C@](C)(O)[C@@H]2OC(=O)C(C)C`, the IC50 in the assay on HCT-116 stood at 2.65 µM; in the assay on A549, 29.9 µM; in the assay on MDA-MB-231, 7.48 µM; in the assay on BEL-7404 tumor cell line, 7.32 µM.
The like results for `C=C1C(=O)O[C@H]2[C@H]1[C@H](OC(=O)/C(C)=C\C)C(=O)[C@H](C)CCC[C@](C)(O)[C@@H]2OC(=O)C(C)C` (relative stereo) were, in that order, 5.51 µM, 18.4 µM, 7.53 µM and 7.35 µM.
The like results for `C=C1C(=O)O[C@H]2[C@H]1[C@@H](O)[C@]1(O)O[C@@H](C[C@H]1C)C[C@](C)(O)[C@@H]2OC(=O)/C(C)=C\C` (relative stereo) were, in that order, more than 100 µM, more than 100 µM, more than 100 µM and 56.4 µM.
The like results for `C/C=C(/C)C(=O)O[C@H]1[C@@H](O)[C@@H]2[C@H](OC(=O)[C@H]2COC)[C@@H](OC(=O)/C(C)=C\C)[C@@](C)(O)C(=O)CC[C@H]1C` (relative stereo) were, in that order, 36.4 µM, more than 100 µM, more than 100 µM and 88.1 µM.
As for `C/C=C(/C)C(=O)O[C@H]1[C@@H](O)[C@@H]2[C@H](OC(=O)[C@H]2COC)[C@@H](OC(=O)C(C)CC)[C@@](C)(O)C(=O)CC[C@H]1C` (relative stereo), the 50% inhibitory concentration (IC50) in the assay on HCT-116 is 58 µM; in the assay on A549 it was 90.4 µM; with MDA-MB-231, more than 100 µM; in the assay on BEL-7404 tumor cell line, 62.9 µM.
Take `COc1cccc2c1C(=O)c1c(O)c3c(c(O)c1C2=O)C[C@@](O)(C(=O)CO)C[C@@H]3O[C@H]1C[C@H](N)[C@H](O)[C@H](C)O1` [DOXORUBICIN]: the IC50 with HCT-116 stood at 0.007 µM; in the assay on A549 it was 0.015 µM; with MDA-MB-231, 0.13 µM; in the assay with BEL-7404 tumor cell line it was 0.13 µM.
